Values after ≈ are worked out from the molar mass of the structure shown. *1 amine or outer side, *2 acyl side, *3 side chain or, on linkers, in order; H or OH if unused. Where a SMILES comes first, the peptide text is derived from it. Bridges are numbered along the chain shown (N, C = ends). [ ]: non-standard residue; d: D form. The star is where a group is joined. pTerphenylCO(4''-OnC5H11) = CCCCCOc1ccc(-c2ccc(-c3ccc(C(=O)*)cc3)cc2)cc1; Orn(4R-OH,5R-OH) = O=C([C@H](C[C@@H](O)[C@@H](O)N[*:3])N[*:1])[*:2]; hTyr(3S-OH,4S-OH) = N[C@H](C(=O)O)[C@H](O)[C@@H](O)c1ccc(O)cc1; Pro(3S-OH,4S-Me) = C[C@H]1CN[C@H](C(=O)O)[C@H]1O; Hyp = O=C(O)[C@@H]1C[C@@H](O)CN1
Tests used:
Format in all cases: functional
Saccharomyces cerevisiae = assay: Antimicrobial activity against Saccharomyces cerevisiae by broth microdilution method
[1] = Antimicrobial activity against Rhizopus microsporus by broth microdilution method
In short: (§1)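 Filamentous fungus clinical isolates tested by the AFST-EUCAST reference broth microdilution method for moulds. For echinocandins, the endpoint was the minimum effective concentration: the lowest drug concentration giving aberrant hyphal growth, read with an inverted microscope.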

[Candida] zeylanoides = Antimicrobial activity against Candida zeylanoides by broth microdilution method; details: Dujonia zeylanoides
In short: (§2)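 Clinical isolates from human patients, tested by broth microdilution using the AFST-EUCAST reference procedure for fermentative yeasts. The MIC was read per that reference method.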

Cladosporium = assay: Antimicrobial activity against Cladosporium spp. by broth microdilution method
In short: (§3)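 Clinical mould isolates, tested by broth microdilution using the AFST-EUCAST reference method for filamentous fungi. For echinocandins, the endpoint was the minimum effective concentration: the lowest drug concentration giving aberrant hyphal growth, read with an inverted microscope.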

Trichosporon jirovecii = assay: Antimicrobial activity against Trichosporon jirovecii by broth microdilution method; details: Cutaneotrichosporon jirovecii
In short: (§4)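 Nonfermentative yeast clinical isolates (Rhodotorula, Trichosporon) tested by broth microdilution. The EUCAST yeast recommendations were followed strictly, with one minor modification to improve growth. MIC was read as the endpoint.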

Paecilomyces variotii = assay: Antimicrobial activity against Paecilomyces variotii by broth microdilution method; in short: as §1
Trichosporon asahii = assay: Antimicrobial activity against Trichosporon asahii by broth microdilution method; in short: as §4
Candida metapsilosis = assay: Antimicrobial activity against Candida metapsilosis by broth microdilution method; details: Lodderomyces metapsilosis; in short: as §2
Aspergillus niger = assay: Antimicrobial activity against Aspergillus niger by broth microdilution method; in short: as §3
Trichoderma = assay: Antimicrobial activity against Trichoderma spp. by broth microdilution method; in short: as §1
Rhizomucor = assay: Antimicrobial activity against Rhizomucor spp.by broth microdilution method; in short: as §1
Aspergillus sydowii = assay: Antimicrobial activity against Aspergillus sydowii by broth microdilution method; in short: as §3
Lichtheimia corymbifera = assay: Antimicrobial activity against Mycocladus corymbiferus by broth microdilution method; in short: as §1
Paecilomyces lilacinus = assay: Antimicrobial activity against Paecilomyces lilacinus by broth microdilution method; details: Purpureocillium lilacinum; in short: as §1
Pichia kudriavzevii = assay: Antimicrobial activity against Candida krusei by broth microdilution method; in short: as §2
Alternaria alternata = assay: Antimicrobial activity against Alternaria alternata by broth microdilution method; in short: as §3
Wickerhamomyces anomalus = assay: Antimicrobial activity against Candida pelliculosa by broth microdilution method; details: Hansenula anomala; in short: as §2
[Candida] inconspicua = Antimicrobial activity against Candida inconspicua by broth microdilution method; details: Pichia inconspicua; in short: as §2
Beauveria bassiana = assay: Antimicrobial activity against Beauveria bassiana by broth microdilution method; in short: as §3
Neurospora sitophila = assay: Antimicrobial activity against Chrysonilia sitophila by broth microdilution method; in short: as §3
Aspergillus versicolor = assay: Antimicrobial activity against Aspergillus versicolor by broth microdilution method; in short: as §3
[2] = system: Cladophialophora bantiana; assay: Antimicrobial activity against Cladophialophora bantiana by broth microdilution method; in short: as §3
[3] = Antimicrobial activity against Hormographiella aspergillata by broth microdilution method; details: Coprinopsis cinerea; in short: as §1
Yarrowia lipolytica = assay: Antimicrobial activity against Yarrowia lipolytica by broth microdilution method
Aspergillus sclerotiorum = assay: Antimicrobial activity against Aspergillus sclerotiorum by broth microdilution method; in short: as §3
Trichosporon = assay: Antimicrobial activity against Trichosporon spp. by broth microdilution method; in short: as §4
Pichia norvegensis = assay: Antimicrobial activity against Candida norvegensis by broth microdilution method; in short: as §2
Trichosporon ovoides = assay: Antimicrobial activity against Trichosporon ovoides by broth microdilution method; in short: as §4
Aspergillus = assay: Antimicrobial activity against Aspergillus spp. by broth microdilution method; in short: as §3
Nakaseomyces glabratus = assay: Antimicrobial activity against Candida glabrata by broth microdilution method; in short: as §2
Exophiala jeanselmei = assay: Antimicrobial activity against Exophiala jeanselmei by broth microdilution method
Papiliotrema laurentii = assay: Antimicrobial activity against Cryptococcus laurentii by broth microdilution method
In short: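 Clinical isolates of nonfermentative yeasts, tested by broth microdilution following EUCAST recommendations. The only change from that method was a minor modification to improve growth.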

Aspergillus fumigatus = assay: Antimicrobial activity against Aspergillus fumigatus by broth microdilution method; in short: as §3
Lomentospora prolificans = assay: Antimicrobial activity against Scedosporium prolificans by broth microdilution method; in short: as §1
Geotrichum candidum = assay: Antimicrobial activity against Galactomyces geotrichum by broth microdilution method
Candida albicans = assay: Antimicrobial activity against Candida albicans by broth microdilution method; in short: as §2
Debaryomyces hansenii = assay: Antimicrobial activity against Candida famata by broth microdilution method; in short: as §2
Saksenaea vasiformis = assay: Antimicrobial activity against Saksenaea vasiformis by broth microdilution method; in short: as §1
Trichosporon dermatis = assay: Antimicrobial activity against Trichosporon dermatis by broth microdilution method; details: Cutaneotrichosporon dermatis; in short: as §4
Candida parapsilosis = assay: Antimicrobial activity against Candida parapsilosis by broth microdilution method; details: Lodderomyces parapsilosis; in short: as §2
Magnusiomyces capitatus = assay: Antimicrobial activity against Dipodascus capitatus by broth microdilution method

Structure (SMILES): CCCCCOc1ccc(-c2ccc(-c3ccc(C(=O)N[C@H]4C[C@@H](O)[C@@H](O)NC(=O)[C@@H]5[C@@H](O)[C@@H](C)CN5C(=O)[C@H]([C@@H](C)O)NC(=O)[C@H]([C@H](O)[C@@H](O)c5ccc(O)cc5)NC(=O)[C@@H]5C[C@@H](O)CN5C(=O)[C@H]([C@@H](C)O)NC4=O)cc3)cc2)cc1 [ANIDULAFUNGIN] ({pTerphenylCO(4''-OnC5H11)}-[Orn(4R-OH,5R-OH)]T[Hyp][hTyr(3S-OH,4S-OH)]T[Pro(3S-OH,4S-Me)]; lactam 1-C)
- MIC50 (Saccharomyces cerevisiae): 0.12 µg/mL (≈ 0.105 µM)
- MIC90 (Saccharomyces cerevisiae): 0.25 µg/mL (≈ 0.219 µM)
- MIC50 [1]: > 16 µg/mL
- MIC90 [1]: > 16 µg/mL
- MIC50 ([Candida] zeylanoides): 0.06 µg/mL (≈ 0.0526 µM)
- MIC90 ([Candida] zeylanoides): 0.25 µg/mL (≈ 0.219 µM)
- MIC50 (Cladosporium): 0.03 µg/mL (≈ 0.0263 µM)
- MIC90 (Cladosporium): 0.06 µg/mL (≈ 0.0526 µM)
- MIC50 (Trichosporon jirovecii): > 16 µg/mL
- MIC90 (Trichosporon jirovecii): > 16 µg/mL
- MIC50 (Paecilomyces variotii): 0.03 µg/mL (≈ 0.0263 µM)
- MIC90 (Paecilomyces variotii): 0.03 µg/mL (≈ 0.0263 µM)
- MIC50 (Trichosporon asahii): > 16 µg/mL
- MIC90 (Trichosporon asahii): > 16 µg/mL
- MIC50 (Candida metapsilosis): 0.06 µg/mL (≈ 0.0526 µM)
- MIC90 (Candida metapsilosis): 0.25 µg/mL (≈ 0.219 µM)
- MIC50 (Aspergillus niger): 0.03 µg/mL (≈ 0.0263 µM)
- MIC90 (Aspergillus niger): 0.03 µg/mL (≈ 0.0263 µM)
- MIC50 (Trichoderma): > 16 µg/mL
- MIC90 (Trichoderma): > 16 µg/mL
- MIC50 (Rhizomucor): > 16 µg/mL
- MIC90 (Rhizomucor): > 16 µg/mL
- MIC50 (Aspergillus sydowii): 0.03 µg/mL (≈ 0.0263 µM)
- MIC90 (Aspergillus sydowii): 0.03 µg/mL (≈ 0.0263 µM)
- MIC50 (Lichtheimia corymbifera): > 16 µg/mL
- MIC90 (Lichtheimia corymbifera): > 16 µg/mL
- MIC50 (Paecilomyces lilacinus): > 16 µg/mL
- MIC90 (Paecilomyces lilacinus): > 16 µg/mL
- MIC50 (Pichia kudriavzevii): 0.03 µg/mL (≈ 0.0263 µM)
- MIC90 (Pichia kudriavzevii): 0.06 µg/mL (≈ 0.0526 µM)
- MIC50 (Alternaria alternata): 0.06 µg/mL (≈ 0.0526 µM)
- MIC90 (Alternaria alternata): > 16 µg/mL
- MIC50 (Wickerhamomyces anomalus): 0.06 µg/mL (≈ 0.0526 µM)
- MIC90 (Wickerhamomyces anomalus): 0.25 µg/mL (≈ 0.219 µM)
- MIC50 ([Candida] inconspicua): 0.06 µg/mL (≈ 0.0526 µM)
- MIC90 ([Candida] inconspicua): 0.25 µg/mL (≈ 0.219 µM)
- MIC50 (Beauveria bassiana): > 16 µg/mL
- MIC90 (Beauveria bassiana): > 16 µg/mL
- MIC50 (Neurospora sitophila): > 16 µg/mL
- MIC90 (Neurospora sitophila): > 16 µg/mL
- MIC50 (Aspergillus versicolor): 0.03 µg/mL (≈ 0.0263 µM)
- MIC90 (Aspergillus versicolor): 0.03 µg/mL (≈ 0.0263 µM)
- MIC50 [2]: 0.03 µg/mL (≈ 0.0263 µM)
- MIC90 [2]: 0.06 µg/mL (≈ 0.0526 µM)
- MIC50 [3]: > 16 µg/mL
- MIC90 [3]: > 16 µg/mL
- MIC50 (Yarrowia lipolytica): 0.06 µg/mL (≈ 0.0526 µM)
- MIC90 (Yarrowia lipolytica): 0.12 µg/mL (≈ 0.105 µM)
- MIC50 (Aspergillus sclerotiorum): 0.06 µg/mL (≈ 0.0526 µM)
- MIC90 (Aspergillus sclerotiorum): 0.25 µg/mL (≈ 0.219 µM)
- MIC50 (Trichosporon): > 16 µg/mL
- MIC90 (Trichosporon): > 16 µg/mL
- MIC50 (Pichia norvegensis): 0.06 µg/mL (≈ 0.0526 µM)
- MIC90 (Pichia norvegensis): 0.25 µg/mL (≈ 0.219 µM)
- MIC50 (Trichosporon ovoides): > 16 µg/mL
- MIC90 (Trichosporon ovoides): > 16 µg/mL
- MIC50 (Aspergillus): 0.06 µg/mL (≈ 0.0526 µM)
- MIC90 (Aspergillus): 0.25 µg/mL (≈ 0.219 µM)
- MIC50 (Nakaseomyces glabratus): 0.03 µg/mL (≈ 0.0263 µM)
- MIC90 (Nakaseomyces glabratus): 0.03 µg/mL (≈ 0.0263 µM)
- MIC50 (Exophiala jeanselmei): 0.03 µg/mL (≈ 0.0263 µM)
- MIC90 (Exophiala jeanselmei): 0.06 µg/mL (≈ 0.0526 µM)
- MIC50 (Papiliotrema laurentii): > 16 µg/mL
- MIC90 (Papiliotrema laurentii): > 16 µg/mL
- MIC50 (Aspergillus fumigatus): 0.03 µg/mL (≈ 0.0263 µM)
- MIC90 (Aspergillus fumigatus): 0.03 µg/mL (≈ 0.0263 µM)
- MIC50 (Lomentospora prolificans): 4 µg/mL (≈ 3.51 µM)
- MIC90 (Lomentospora prolificans): > 16 µg/mL
- MIC50 (Geotrichum candidum): > 16 µg/mL
- MIC90 (Geotrichum candidum): > 16 µg/mL
- MIC50 (Candida albicans): 0.03 µg/mL (≈ 0.0263 µM)
- MIC90 (Candida albicans): 0.03 µg/mL (≈ 0.0263 µM)
- MIC50 (Debaryomyces hansenii): 0.06 µg/mL (≈ 0.0526 µM)
- MIC90 (Debaryomyces hansenii): 0.25 µg/mL (≈ 0.219 µM)
- MIC50 (Saksenaea vasiformis): > 16 µg/mL
- MIC90 (Saksenaea vasiformis): > 16 µg/mL
- MIC50 (Trichosporon dermatis): > 16 µg/mL
- MIC90 (Trichosporon dermatis): > 16 µg/mL
- MIC50 (Candida parapsilosis): 1 µg/mL (≈ 0.877 µM)
- MIC90 (Candida parapsilosis): 2 µg/mL (≈ 1.75 µM)
- MIC50 (Magnusiomyces capitatus): 2 µg/mL (≈ 1.75 µM)
- MIC90 (Magnusiomyces capitatus): 4 µg/mL (≈ 3.51 µM)

— ChEMBL document CHEMBL1649165, “Activity profile in vitro of micafungin against Spanish clinical isolates of common and emerging species of yeasts and molds” (2009)
